Type in all cases: functional
The subject of test [1] is Nakaseomyces glabratus. The test is described as follows: Antimicrobial activity against 5-fluorocytosine resistant and ura3 harboring Candida glabrata BG14-FC8 harboring Fcy2L E238-V277dup mutant assessed as lowest concentration inhibiting growth >=80% by broth microdilution method. The gist of the method: (§1)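 Broth microdilution with 5FC or 5FU in RPMI 1640 buffered with 0.165 M MOPS, pH 7.0, plus 2% dextrose, replacing the YPD of the cited protocol. Drug stocks were in 50% DMSO, and final DMSO was ≤0.5%. Plates were incubated at 35°C and read at 630 nm. MIC was the lowest concentration giving ≥80% growth inhibition relative to the drug-free control.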

Test [2] deals with Nakaseomyces glabratus. The test is described as follows: Antimicrobial activity against 5-fluorocytosine resistant and ura3 harboring Candida glabrata 66032u-FC6 harboring Fcy1 T92deltastop mutant assessed as lowest concentration inhibiting growth >=80% by broth microdilution method. The gist of the method:
as §1

Test [3] has as its system Nakaseomyces glabratus. The test is described as follows: Antimicrobial activity against 5-fluorocytosine resistant and ura3 harboring Candida glabrata BG14-FC4 harboring Fcy1 E17stop mutant assessed as lowest concentration inhibiting growth >=80% by broth microdilution method. Summed up:
as §1

Test [4] deals with Nakaseomyces glabratus. The experiment in a line: Antimicrobial activity against 5-fluorocytosine resistant Candida glabrata 66032 assessed as lowest concentration inhibiting growth >=80% by broth microdilution method. The gist of the method:
as §1

For test [5], the system named is Nakaseomyces glabratus. The experiment in a line: Antimicrobial activity against 5-fluorocytosine resistant Candida glabrata isolate TE34-78 harboring Fcr1 L136R mutant assessed as lowest concentration inhibiting growth >=80% by broth microdilution method. Summed up:
as §1

Test [6] has as its system Nakaseomyces glabratus. The experiment in a line: Antimicrobial activity against 5-fluorocytosine resistant and ura3 harboring Candida glabrata 66032u-FC10 harboring Fcy2L Q396stop mutant assessed as lowest concentration inhibiting growth >=80% by broth microdilution method. The gist of the method:
as §1

Test [7] concerns Nakaseomyces glabratus. The test is described as follows: Antimicrobial activity against 5-fluorocytosine resistant and ura3 harboring Candida glabrata 66032u-FC5 harboring Fcy2L E342stop mutant assessed as lowest concentration inhibiting growth >=80% by broth microdilution method. The gist of the method:
as §1

Test [8] has as its system Nakaseomyces glabratus. The test is described as follows: Antimicrobial activity against 5-fluorocytosine resistant Candida glabrata 66032-FC5 harboring Fcy1 A15D mutant assessed as lowest concentration inhibiting growth >=80% by broth microdilution method. The gist of the method: as §1
In test [9] the test system is Nakaseomyces glabratus. The test is described as follows: Antimicrobial activity against 5-fluorocytosine resistant Candida glabrata 66032-FC2 harboring Fur1 deltaG73-V81mutant assessed as lowest concentration inhibiting growth >=80% by broth microdilution method. Summed up: as §1
The test system of test [10] is Nakaseomyces glabratus. The test is described as follows: Antimicrobial activity against 5-fluorocytosine resistant Candida glabrata 66032-FC6 harboring Fcy1 G11D mutant assessed as lowest concentration inhibiting growth >=80% by broth microdilution method. Summed up:
as §1

Test [11] concerns Nakaseomyces glabratus. The experiment in a line: Antimicrobial activity against 5-fluorocytosine resistant Candida glabrata 66032-FC4 harboring Fcy1 A15D mutant assessed as lowest concentration inhibiting growth >=80% by broth microdilution method. The gist of the method: as §1
In test [12] the test system is Nakaseomyces glabratus. The test is described as follows: Antimicrobial activity against 5-fluorocytosine resistant and ura3 harboring Candida glabrata 66032u assessed as lowest concentration inhibiting growth >=80% by broth microdilution method. The gist of the method: as §1
In test [13] the test system is Nakaseomyces glabratus. The experiment in a line: Antimicrobial activity against 5-fluorocytosine resistant and ura3 harboring Candida glabrata 66032u-FC1 harboring Fcy2L W291stop mutant assessed as lowest concentration inhibiting growth >=80% by broth microdilution method. The gist of the method:
as §1

The test system of test [14] is Nakaseomyces glabratus. The experiment in a line: Antimicrobial activity against 5-fluorocytosine resistant and ura3 harboring Candida glabrata 66032u-FC3 harboring Fcy1 H59D mutant assessed as lowest concentration inhibiting growth >=80% by broth microdilution method. The gist of the method: as §1
Test [15] concerns Nakaseomyces glabratus. The experiment in a line: Antimicrobial activity against 5-fluorocytosine resistant Candida glabrata isolate TE34-75 harboring FcY2J 1384F mutant assessed as lowest concentration inhibiting growth >=80% by broth microdilution method. Summed up:
as §1

Test [16] deals with Nakaseomyces glabratus. The experiment in a line: Antimicrobial activity against 5-fluorocytosine resistant Candida glabrata 66032-FC3 harboring Fur1 G71V mutant assessed as lowest concentration inhibiting growth >=80% by broth microdilution method. The gist of the method:
as §1

For test [17], the system named is Nakaseomyces glabratus. The test is described as follows: Antimicrobial activity against 5-fluorocytosine resistant Candida glabrata isolate 20251.021 harboring Fcy1 T84L mutant assessed as lowest concentration inhibiting growth >=80% by broth microdilution method. Summed up:
as §1

The subject of test [18] is Nakaseomyces glabratus. The test is described as follows: Antimicrobial activity against 5-fluorocytosine resistant Candida glabrata 66032-FC1 harboring Fur1 183K mutant assessed as lowest concentration inhibiting growth >=80% by broth microdilution method. The gist of the method: as §1
Test [19] has as its system Nakaseomyces glabratus. The test is described as follows: Antimicrobial activity against 5-fluorocytosine resistant Candida glabrata isolate 20408.055 harboring Fur1 G210D mutant assessed as lowest concentration inhibiting growth >=80% by broth microdilution method. Summed up: as §1
The subject of test [20] is Nakaseomyces glabratus. The test is described as follows: Antimicrobial activity against 5-fluorocytosine resistant and ura3 harboring Candida glabrata BG14 assessed as lowest concentration inhibiting growth >=80% by broth microdilution method. The gist of the method: as §1

In brackets after ≈: the same amount, converted by molar mass.

For the compound `Nc1nc(=O)[nH]cc1F` [FLUCYTOSINE], the minimum inhibitory concentration (MIC) in the test with Nakaseomyces glabratus [1] was 1 µg/mL (≈ 7.75 µM); in the test on Nakaseomyces glabratus [2], no less than 32 µg/mL; in the test with Nakaseomyces glabratus [3], no less than 32 µg/mL; in the test on Nakaseomyces glabratus [4] it was 0.03 µg/mL (≈ 0.232 µM); with Nakaseomyces glabratus [5], no less than 32 µg/mL; with Nakaseomyces glabratus [6], 1 µg/mL (≈ 7.75 µM). Also, the MIC in the test on Nakaseomyces glabratus [7] was 1 µg/mL (≈ 7.75 µM); in the test on Nakaseomyces glabratus [8] it was no less than 32 µg/mL; in the test on Nakaseomyces glabratus [9], no less than 32 µg/mL; in the test with Nakaseomyces glabratus [10] it was no less than 32 µg/mL; in the test with Nakaseomyces glabratus [11] it was no less than 32 µg/mL; in the test with Nakaseomyces glabratus [12], 0.008 µg/mL (≈ 0.062 µM). In addition, the minimal inhibitory concentration (MIC) is 1 µg/mL (≈ 7.75 µM) in the test on Nakaseomyces glabratus [13]; no less than 32 µg/mL in the test on Nakaseomyces glabratus [14]; 0.25 µg/mL (≈ 1.94 µM) in the test with Nakaseomyces glabratus [15]; no less than 32 µg/mL in the test with Nakaseomyces glabratus [16]; no less than 32 µg/mL with Nakaseomyces glabratus [17]; no less than 32 µg/mL with Nakaseomyces glabratus [18]. For the same compound, the MIC in the test with Nakaseomyces glabratus [19] was no less than 32 µg/mL; in the test with Nakaseomyces glabratus [20] it was 0.03 µg/mL (≈ 0.232 µM).

Source of the values: ChEMBL document CHEMBL1687799, “Mutational analysis of flucytosine resistance in Candida glabrata” (2010).
